In ChEMBL document CHEMBL1255475, “Mutant prevention concentrations of four carbapenems against gram-negative rods” (2010):
Converted amounts (≈) assume the structure as drawn.

Key:
Format in all cases: functional
Klebsiella pneumoniae [1] = assay: Antibacterial activity against beta-lactamase-positive ESBL-negative Klebsiella pneumoniae E472 incubated up to 7 days by agar dilution method; conditions: E472, 168 h
Klebsiella pneumoniae [2] = assay: Antibacterial activity against beta-lactamase-positive ESBL-negative Klebsiella pneumoniae E479 incubated up to 7 days by agar dilution method; conditions: E479, 168 h
In short: (§1)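 MPC determination: overnight cultures on blood trypticase soy agar at 35°C in air were resuspended in 0.9% saline, and CFU were counted on drug-free Mueller-Hinton agar. […] Growth was retested by agar dilution to confirm mutants. MPC was the lowest concentration preventing resistant-mutant growth.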

Klebsiella pneumoniae [3] = assay: Antibacterial activity against beta-lactamase-positive ESBL-negative Klebsiella pneumoniae E473 incubated up to 7 days by agar dilution method; conditions: E473, 168 h
Klebsiella pneumoniae [4] = assay: Antibacterial activity against beta-lactamase-positive ESBL-positive Klebsiella pneumoniae E478 incubated up to 7 days by agar dilution method; conditions: E478, 168 h
Klebsiella pneumoniae [5] = assay: Antibacterial activity against beta-lactamase-positive ESBL-positive Klebsiella pneumoniae E453 incubated up to 7 days by agar dilution method; conditions: E453, 168 h
In short: (§2)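 MIC by CLSI agar dilution, with quality-control strains in each run. Beta-lactamase status was set by 30 μg cefazolin Kirby-Bauer disk diffusion. ESBL status was set by cefotaxime and ceftazidime disks (30 μg) with and without clavulanic acid (10 μg).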

Klebsiella pneumoniae [6] = assay: Antibacterial activity against beta-lactamase-positive ESBL-negative Klebsiella pneumoniae E507 incubated up to 7 days by agar dilution method; conditions: E507, 168 h; in short: as §1
Klebsiella pneumoniae [7] = assay: Antibacterial activity against beta-lactamase-positive ESBL-negative Klebsiella pneumoniae E511 incubated up to 7 days by agar dilution method; conditions: E511, 168 h
Escherichia coli [8] = assay: Antibacterial activity against beta-lactamase-negative Escherichia coli E347 incubated up to 7 days by agar dilution method; conditions: E347, 168 h
Escherichia coli [9] = assay: Antibacterial activity against beta-lactamase-negative Escherichia coli E350 […] by agar dilution method
Escherichia coli [10] = assay: Antibacterial activity against beta-lactamase-positive ESBL-negative Escherichia coli E412 incubated up to 7 days by agar dilution method; conditions: E412, 168 h; in short: as §2
Escherichia coli [11] = assay: Antibacterial activity against beta-lactamase-negative Escherichia coli E424 […] by agar dilution method
Escherichia coli [12] = assay: Antibacterial activity against beta-lactamase-positive ESBL-positive Escherichia coli E456 incubated up to 7 days by agar dilution method; conditions: E456, 168 h; in short: as §2
Escherichia coli [13] = assay: Antibacterial activity against beta-lactamase-positive ESBL-positive Escherichia coli E459 incubated up to 7 days by agar dilution method; conditions: E459, 168 h; in short: as §2
Escherichia coli [14] = assay: Antibacterial activity against beta-lactamase-positive ESBL-positive Escherichia coli E451 incubated up to 7 days by agar dilution method; conditions: E451, 168 h; in short: as §2
Escherichia coli [15] = assay: Antibacterial activity against beta-lactamase-positive ESBL-positive Escherichia coli E460 incubated up to 7 days by agar dilution method; conditions: E460, 168 h; in short: as §2
Klebsiella pneumoniae [16] = assay: Antibacterial activity against beta-lactamase-negative Klebsiella pneumoniae E359 incubated up to 7 days by agar dilution method; conditions: E359, 168 h
Klebsiella pneumoniae [17] = assay: Antibacterial activity against beta-lactamase-negative Klebsiella pneumoniae E362 incubated up to 7 days by agar dilution method; conditions: E362, 168 h
Klebsiella pneumoniae [18] = assay: Antibacterial activity against beta-lactamase-negative Klebsiella pneumoniae E362 assessed as mutant prevention concentration after overnight incubation
Klebsiella pneumoniae [19] = assay: Antibacterial activity against beta-lactamase-negative Klebsiella pneumoniae E418 assessed as mutant prevention concentration after overnight incubation
In short: (§3)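 Overnight growth on blood trypticase soy agar (35°C, air) was resuspended in 0.9% saline and counted on drug-free Mueller-Hinton agar. […] Colonies were retested by agar dilution to confirm mutants. MPC was the lowest concentration preventing resistant-mutant growth.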

Klebsiella pneumoniae [20] = assay: Antibacterial activity against beta-lactamase-positive ESBL-positive Klebsiella pneumoniae E476 assessed as mutant prevention concentration after overnight incubation; in short: as §3
Klebsiella pneumoniae [21] = assay: Antibacterial activity against beta-lactamase-positive ESBL-negative Klebsiella pneumoniae E509 assessed as mutant prevention concentration after overnight incubation; in short: as §3
Klebsiella pneumoniae [22] = assay: Antibacterial activity against beta-lactamase-positive ESBL-negative Klebsiella pneumoniae E474 assessed as mutant prevention concentration after overnight incubation; in short: as §3
Klebsiella pneumoniae [23] = assay: Antibacterial activity against beta-lactamase-positive ESBL-negative Klebsiella pneumoniae E479 assessed as mutant prevention concentration after overnight incubation; in short: as §3
Klebsiella pneumoniae [24] = assay: Antibacterial activity against beta-lactamase-positive ESBL-negative Klebsiella pneumoniae E473 assessed as mutant prevention concentration after overnight incubation; in short: as §3
Klebsiella pneumoniae [25] = assay: Antibacterial activity against beta-lactamase-negative Klebsiella pneumoniae E420 assessed as mutant prevention concentration after overnight incubation; in short: as §3
Klebsiella pneumoniae [26] = assay: Antibacterial activity against beta-lactamase-positive ESBL-positive Klebsiella pneumoniae E453 assessed as mutant prevention concentration after overnight incubation; in short: as §3
Escherichia coli [27] = assay: Antibacterial activity against beta-lactamase-negative Escherichia coli E345 assessed as mutant prevention concentration after overnight incubation
Escherichia coli [28] = assay: Antibacterial activity against beta-lactamase-negative Escherichia coli E350 assessed as mutant prevention concentration after overnight incubation
Escherichia coli [29] = assay: Antibacterial activity against beta-lactamase-positive ESBL-negative Escherichia coli E412 assessed as mutant prevention concentration after overnight incubation; in short: as §3
Escherichia coli [30] = assay: Antibacterial activity against beta-lactamase-positive ESBL-positive Escherichia coli E450 assessed as mutant prevention concentration after overnight incubation; in short: as §3
Escherichia coli [31] = assay: Antibacterial activity against beta-lactamase-positive ESBL-positive Escherichia coli E452 assessed as mutant prevention concentration after overnight incubation; in short: as §3
Escherichia coli [32] = assay: Antibacterial activity against beta-lactamase-positive ESBL-positive Escherichia coli E460 assessed as mutant prevention concentration after overnight incubation; in short: as §3
Klebsiella pneumoniae [33] = assay: Antibacterial activity against beta-lactamase-negative Klebsiella pneumoniae E359 assessed as mutant prevention concentration after overnight incubation
Klebsiella pneumoniae [34] = assay: Antibacterial activity against beta-lactamase-negative Klebsiella pneumoniae E361 assessed as mutant prevention concentration after overnight incubation
Acinetobacter baumannii [35] = assay: Antibacterial activity against Acinetobacter baumannii A885 assessed as mutant prevention concentration after overnight incubation
Acinetobacter baumannii [36] = assay: Antibacterial activity against Acinetobacter baumannii A891 assessed as mutant prevention concentration after overnight incubation
Acinetobacter baumannii [37] = assay: Antibacterial activity against Acinetobacter baumannii A894 assessed as mutant prevention concentration after overnight incubation
Pseudomonas aeruginosa [38] = assay: Antibacterial activity against Pseudomonas aeruginosa P319 assessed as mutant prevention concentration after overnight incubation
Pseudomonas aeruginosa [39] = assay: Antibacterial activity against Pseudomonas aeruginosa P365 assessed as mutant prevention concentration after overnight incubation
Pseudomonas aeruginosa [40] = assay: Antibacterial activity against Pseudomonas aeruginosa P349 assessed as mutant prevention concentration after overnight incubation
Pseudomonas aeruginosa [41] = assay: Antibacterial activity against Pseudomonas aeruginosa P363 assessed as mutant prevention concentration after overnight incubation
Pseudomonas aeruginosa [42] = assay: Antibacterial activity against Pseudomonas aeruginosa P326 assessed as mutant prevention concentration after overnight incubation
Acinetobacter baumannii [43] = assay: Antibacterial activity against Acinetobacter baumannii A928 assessed as mutant prevention concentration after overnight incubation
Acinetobacter baumannii [44] = assay: Antibacterial activity against Acinetobacter baumannii A908 assessed as mutant prevention concentration after overnight incubation

## C[C@@H](O)[C@H]1C(=O)N2C(C(=O)O)=C(S[C@@H]3CN[C@H](C(=O)Nc4cccc(C(=O)O)c4)C3)[C@H](C)[C@H]12
Klebsiella pneumoniae [1]
  MIC: 8 µg/mL (≈ 16.8 µM)
Klebsiella pneumoniae [2]
  MIC: 8 µg/mL (≈ 16.8 µM)
Klebsiella pneumoniae [3]
  MIC: 8 µg/mL (≈ 16.8 µM)
Klebsiella pneumoniae [4]
  MIC: 8 µg/mL (≈ 16.8 µM)
Klebsiella pneumoniae [5]
  MIC: 0.5 µg/mL (≈ 1.05 µM)
Klebsiella pneumoniae [6]
  MIC: 8 µg/mL (≈ 16.8 µM)
Klebsiella pneumoniae [7]
  MIC: 8 µg/mL (≈ 16.8 µM)
Escherichia coli [8]
  MIC: 0.008 µg/mL (≈ 0.0168 µM)
Escherichia coli [9]
  MIC: 0.016 µg/mL (≈ 0.0336 µM)
Escherichia coli [10]
  MIC: 0.06 µg/mL (≈ 0.126 µM)
Escherichia coli [11]
  MIC: 0.016 µg/mL (≈ 0.0336 µM)
Escherichia coli [12]
  MIC: 0.125 µg/mL (≈ 0.263 µM)
Escherichia coli [13]
  MIC: 0.03 µg/mL (≈ 0.0631 µM)
Escherichia coli [14]
  MIC: 0.06 µg/mL (≈ 0.126 µM)
Escherichia coli [15]
  MIC: 0.125 µg/mL (≈ 0.263 µM)
Klebsiella pneumoniae [16]
  MIC: 0.016 µg/mL (≈ 0.0336 µM)
Klebsiella pneumoniae [17]
  MIC: 0.016 µg/mL (≈ 0.0336 µM)
Klebsiella pneumoniae [18]
  MPC: 0.06 µg/mL
Klebsiella pneumoniae [19]
  MPC: 0.125 µg/mL
Klebsiella pneumoniae [20]
  MPC: 32 µg/mL
Klebsiella pneumoniae [21]
  MPC: 64 µg/mL
Klebsiella pneumoniae [22]
  MPC: 32 µg/mL
Klebsiella pneumoniae [23]
  MPC: 64 µg/mL
Klebsiella pneumoniae [24]
  MPC: 32 µg/mL
Klebsiella pneumoniae [25]
  MPC: 0.03 µg/mL
Klebsiella pneumoniae [26]
  MPC: 1 µg/mL
Escherichia coli [27]
  MPC: 0.03 µg/mL
Escherichia coli [28]
  MPC: 0.03 µg/mL
Escherichia coli [29]
  MPC: 1 µg/mL
Escherichia coli [30]
  MPC: 1 µg/mL
Escherichia coli [31]
  MPC: 0.25 µg/mL
Escherichia coli [32]
  MPC: 0.5 µg/mL
Klebsiella pneumoniae [33]
  MPC: 0.03 µg/mL
Klebsiella pneumoniae [34]
  MPC: 0.06 µg/mL

## C[C@@H](O)[C@H]1C(=O)N2C(C(=O)O)=C(S[C@@H]3CN[C@H](CNS(N)(=O)=O)C3)[C@H](C)[C@H]12 [DORIPENEM]
Klebsiella pneumoniae [1]
  MIC: 2 µg/mL (≈ 4.76 µM)
Klebsiella pneumoniae [2]
  MIC: 4 µg/mL (≈ 9.51 µM)
Klebsiella pneumoniae [3]
  MIC: 2 µg/mL (≈ 4.76 µM)
Klebsiella pneumoniae [4]
  MIC: 2 µg/mL (≈ 4.76 µM)
Klebsiella pneumoniae [5]
  MIC: 0.06 µg/mL (≈ 0.143 µM)
Klebsiella pneumoniae [6]
  MIC: 2 µg/mL (≈ 4.76 µM)
Klebsiella pneumoniae [7]
  MIC: 2 µg/mL (≈ 4.76 µM)
Escherichia coli [8]
  MIC: 0.03 µg/mL (≈ 0.0713 µM)
Escherichia coli [9]
  MIC: 0.06 µg/mL (≈ 0.143 µM)
Escherichia coli [10]
  MIC: 0.03 µg/mL (≈ 0.0713 µM)
Escherichia coli [11]
  MIC: 0.03 µg/mL (≈ 0.0713 µM)
Escherichia coli [12]
  MIC: 0.03 µg/mL (≈ 0.0713 µM)
Escherichia coli [13]
  MIC: 0.03 µg/mL (≈ 0.0713 µM)
Escherichia coli [14]
  MIC: 0.03 µg/mL (≈ 0.0713 µM)
Escherichia coli [15]
  MIC: 0.03 µg/mL (≈ 0.0713 µM)
Klebsiella pneumoniae [16]
  MIC: 0.06 µg/mL (≈ 0.143 µM)
Klebsiella pneumoniae [17]
  MIC: 0.06 µg/mL (≈ 0.143 µM)
Acinetobacter baumannii [35]
  MPC: 8 µg/mL
Acinetobacter baumannii [36]
  MPC: 2 µg/mL
Acinetobacter baumannii [37]
  MPC: 2 µg/mL
Klebsiella pneumoniae [18]
  MPC: 0.125 µg/mL
Klebsiella pneumoniae [19]
  MPC: 0.25 µg/mL
Klebsiella pneumoniae [20]
  MPC: 8 µg/mL
Klebsiella pneumoniae [21]
  MPC: >64 µg/mL
Klebsiella pneumoniae [22]
  MPC: 32 µg/mL
Klebsiella pneumoniae [23]
  MPC: >64 µg/mL
Klebsiella pneumoniae [24]
  MPC: 8 µg/mL
Klebsiella pneumoniae [25]
  MPC: 0.06 µg/mL
Klebsiella pneumoniae [26]
  MPC: 0.125 µg/mL
Pseudomonas aeruginosa [38]
  MPC: 8 µg/mL
Pseudomonas aeruginosa [39]
  MPC: 8 µg/mL
Pseudomonas aeruginosa [40]
  MPC: 8 µg/mL
Pseudomonas aeruginosa [41]
  MPC: 4 µg/mL
Pseudomonas aeruginosa [42]
  MPC: 16 µg/mL
Acinetobacter baumannii [43]
  MPC: 1 µg/mL
Acinetobacter baumannii [44]
  MPC: 1 µg/mL
Escherichia coli [27]
  MPC: 0.06 µg/mL
Escherichia coli [28]
  MPC: 0.125 µg/mL
Escherichia coli [29]
  MPC: 0.125 µg/mL
Escherichia coli [30]
  MPC: 0.125 µg/mL
Escherichia coli [31]
  MPC: 0.125 µg/mL
Escherichia coli [32]
  MPC: 0.125 µg/mL
Klebsiella pneumoniae [33]
  MPC: 0.125 µg/mL
Klebsiella pneumoniae [34]
  MPC: 0.125 µg/mL
